Measurements published in ChEMBL document CHEMBL2157880, “Synthesis, antimycobacterial and antibacterial activity of ciprofloxacin derivatives containing a N-substituted benzyl moiety” (2012).
≈ marks a conversion by molar mass, not a printed value.

Experiments:
Type in all cases: functional
Streptococcus pneumoniae [1] = assay: Antibacterial activity against Streptococcus pneumoniae 10-6 after 18 to 24 hrs by NCCLS method
Method in brief: (§1)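 Standard NCCLS (M100-S11) MIC testing against Gram-positive and Gram-negative strains. Plates were incubated at 35 °C for 18–24 h. The MIC was read as the lowest concentration giving complete inhibition of visible bacterial growth.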

Klebsiella pneumoniae [2] = assay: Antibacterial activity against extended spectrum beta-lactamases producing Klebsiella pneumoniae 10-3 after 18 to 24 hrs by NCCLS method; method in brief: as §1
Escherichia coli [3] = assay: Antibacterial activity against extended spectrum beta-lactamases producing Escherichia coli 10-4 after 18 to 24 hrs by NCCLS method; method in brief: as §1
Pseudomonas aeruginosa [4] = assay: Antibacterial activity against Pseudomonas aeruginosa 10-18 after 18 to 24 hrs by NCCLS method; method in brief: as §1
Staphylococcus aureus [5] = assay: Antibacterial activity against Staphylococcus aureus ATCC 2592 after 18 to 24 hrs by NCCLS method; method in brief: as §1
[6] = test system: Staphylococcus epidermidis; assay: Antibacterial activity against methicillin-sensitive Staphylococcus epidermidis 10-11 after 18 to 24 hrs by NCCLS method; method in brief: as §1
Klebsiella pneumoniae [7] = assay: Antibacterial activity against Klebsiella pneumoniae 10-2 after 18 to 24 hrs by NCCLS method; method in brief: as §1
[8] = test system: Staphylococcus epidermidis; assay: Antibacterial activity against methicillin-sensitive Staphylococcus epidermidis 10-15 after 18 to 24 hrs by NCCLS method
Method in brief: (§2)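 Incubated at 35 °C for 18–24 h under NCCLS (M100-S11) standards. MIC was read as the lowest concentration giving complete inhibition of visible bacterial growth.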

Enterococcus faecalis [9] = assay: Antibacterial activity against Enterococcus faecalis 10-7 after 18 to 24 hrs by NCCLS method; method in brief: as §1
Escherichia coli [10] = assay: Antibacterial activity against extended spectrum beta-lactamases producing Escherichia coli 10-3 after 18 to 24 hrs by NCCLS method; method in brief: as §1
Escherichia coli [11] = assay: Antibacterial activity against Escherichia coli 10-1 after 18 to 24 hrs by NCCLS method; method in brief: as §1
Enterococcus faecium [12] = assay: Antibacterial activity against Enterococcus faecium 10-9 after 18 to 24 hrs by NCCLS method; method in brief: as §1
Staphylococcus aureus [13] = assay: Antibacterial activity against methicillin-resistant Staphylococcus aureus 10-11 after 18 to 24 hrs by NCCLS method; method in brief: as §2
Staphylococcus aureus [14] = assay: Antibacterial activity against methicillin-sensitive Staphylococcus aureus 10-13 after 18 to 24 hrs by NCCLS method; method in brief: as §1
Enterococcus faecalis [15] = assay: Antibacterial activity against Enterococcus faecalis 10-5 after 18 to 24 hrs by NCCLS method; method in brief: as §1
Enterococcus faecium [16] = assay: Antibacterial activity against Enterococcus faecium 10-6 after 18 to 24 hrs by NCCLS method; method in brief: as §1
Pseudomonas aeruginosa [17] = assay: Antibacterial activity against Pseudomonas aeruginosa 10-9 after 18 to 24 hrs by NCCLS method; method in brief: as §1
Pseudomonas aeruginosa [18] = assay: Antibacterial activity against Pseudomonas aeruginosa 10-5 after 18 to 24 hrs by NCCLS method; method in brief: as §1
Escherichia coli [19] = assay: Antibacterial activity against Escherichia coli 10-2 after 18 to 24 hrs by NCCLS method; method in brief: as §1
Pseudomonas aeruginosa [20] = assay: Antibacterial activity against Pseudomonas aeruginosa 10-15 after 18 to 24 hrs by NCCLS method; method in brief: as §1
Pseudomonas aeruginosa [21] = assay: Antibacterial activity against Pseudomonas aeruginosa 10-20 after 18 to 24 hrs by NCCLS method; method in brief: as §1
[22] = test system: Mycobacterium tuberculosis; assay: Antimycobacterial activity against Mycobacterium tuberculosis H37Rv ATCC 27294 by microplate alamar blue assay
Method in brief: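 Microplate Alamar Blue fluorescence assay on strain H37Rv ATCC 27294. MIC was the lowest concentration cutting fluorescence by ≥90% against the mean of replicate bacterium-only controls.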

Staphylococcus aureus [23] = assay: Antibacterial activity against methicillin-sensitive Staphylococcus aureus 10-14 after 18 to 24 hrs by NCCLS method; method in brief: as §1
Escherichia coli [24] = assay: Antibacterial activity against Escherichia coli 10-3 after 18 to 24 hrs by NCCLS method; method in brief: as §1
Enterococcus faecalis [25] = assay: Antibacterial activity against Enterococcus faecalis 10-6 after 18 to 24 hrs by NCCLS method; method in brief: as §1
[26] = test system: Staphylococcus epidermidis; assay: Antibacterial activity against methicillin-resistant Staphylococcus epidermidis 10-10 after 18 to 24 hrs by NCCLS method; method in brief: as §2
Klebsiella pneumoniae [27] = assay: Antibacterial activity against Klebsiella pneumoniae 10-4 after 18 to 24 hrs by NCCLS method; method in brief: as §1
Escherichia coli [28] = assay: Antibacterial activity against extended spectrum beta-lactamases producing Escherichia coli 10-2 after 18 to 24 hrs by NCCLS method; method in brief: as §1
Staphylococcus aureus [29] = assay: Antibacterial activity against methicillin-resistant Staphylococcus aureus 10-13 after 18 to 24 hrs by NCCLS method; method in brief: as §2
Escherichia coli [30] = assay: Antibacterial activity against Escherichia coli ATCC 25922 after 18 to 24 hrs by NCCLS method; method in brief: as §1
[31] = test system: Staphylococcus epidermidis; assay: Antibacterial activity against methicillin-resistant Staphylococcus epidermidis 10-13 after 18 to 24 hrs by NCCLS method; method in brief: as §2
Klebsiella pneumoniae [32] = assay: Antibacterial activity against extended spectrum beta-lactamases producing Klebsiella pneumoniae 10-2 after 18 to 24 hrs by NCCLS method; method in brief: as §1
Pseudomonas aeruginosa [33] = assay: Antibacterial activity against Pseudomonas aeruginosa 10-12 after 18 to 24 hrs by NCCLS method; method in brief: as §1
Staphylococcus aureus [34] = assay: Antibacterial activity against methicillin-resistant Staphylococcus aureus 10-15 after 18 to 24 hrs by NCCLS method; method in brief: as §2
Streptococcus pneumoniae [35] = assay: Antibacterial activity against Streptococcus pneumoniae 10-1 after 18 to 24 hrs by NCCLS method; method in brief: as §1
Staphylococcus aureus [36] = assay: Antibacterial activity against methicillin-sensitive Staphylococcus aureus 10-11 after 18 to 24 hrs by NCCLS method; method in brief: as §1
Klebsiella pneumoniae [37] = assay: Antibacterial activity against Klebsiella pneumoniae 10-3 after 18 to 24 hrs by NCCLS method; method in brief: as §1
Klebsiella pneumoniae [38] = assay: Antibacterial activity against extended spectrum beta-lactamases producing Klebsiella pneumoniae 10-1 after 18 to 24 hrs by NCCLS method; method in brief: as §1

Compound	MIC (Streptococcus pneumoniae [1])	MIC (Klebsiella pneumoniae [2])	MIC (Escherichia coli [3])	MIC (Pseudomonas aeruginosa [4])	MIC (Staphylococcus aureus [5])	MIC [6]	MIC (Klebsiella pneumoniae [7])	MIC [8]	MIC (Enterococcus faecalis [9])	MIC (Escherichia coli [10])	MIC (Escherichia coli [11])	MIC (Enterococcus faecium [12])	MIC (Staphylococcus aureus [13])	MIC (Staphylococcus aureus [14])	MIC (Enterococcus faecalis [15])	MIC (Enterococcus faecium [16])	MIC (Pseudomonas aeruginosa [17])	MIC (Pseudomonas aeruginosa [18])	MIC (Escherichia coli [19])	MIC (Pseudomonas aeruginosa [20])	other results
COc1cc(Br)c(CN2CCN(c3cc4c(cc3F)c(=O)c(C(=O)O)cn4C3CC3)CC2)cc1OC	> 128 µg/mL	> 128 µg/mL	> 128 µg/mL	8 µg/mL (≈ 14.3 µM)	2 µg/mL (≈ 3.57 µM)	8 µg/mL (≈ 14.3 µM)	> 128 µg/mL	> 128 µg/mL	> 128 µg/mL	> 128 µg/mL	> 128 µg/mL	> 128 µg/mL	32 µg/mL (≈ 57.1 µM)	4 µg/mL (≈ 7.14 µM)	> 128 µg/mL	8 µg/mL (≈ 14.3 µM)	8 µg/mL (≈ 14.3 µM)	8 µg/mL (≈ 14.3 µM)	> 128 µg/mL	16 µg/mL (≈ 28.6 µM)	MIC (Pseudomonas aeruginosa [21]): 16 µg/mL (≈ 28.6 µM); MIC [22]: > 32 µg/mL; MIC (Staphylococcus aureus [23]): 4 µg/mL (≈ 7.14 µM); MIC (Escherichia coli [24]): > 128 µg/mL; MIC (Enterococcus faecalis [25]): > 128 µg/mL; MIC [26]: > 128 µg/mL; MIC (Klebsiella pneumoniae [27]): > 128 µg/mL; MIC (Escherichia coli [28]): > 128 µg/mL; MIC (Staphylococcus aureus [29]): 32 µg/mL (≈ 57.1 µM); MIC (Escherichia coli [30]): 0.25 µg/mL (≈ 0.446 µM); MIC [31]: 32 µg/mL (≈ 57.1 µM); MIC (Klebsiella pneumoniae [32]): > 128 µg/mL; MIC (Pseudomonas aeruginosa [33]): 8 µg/mL (≈ 14.3 µM); MIC (Staphylococcus aureus [34]): 32 µg/mL (≈ 57.1 µM); MIC (Streptococcus pneumoniae [35]): 8 µg/mL (≈ 14.3 µM); MIC (Staphylococcus aureus [36]): 4 µg/mL (≈ 7.14 µM); MIC (Klebsiella pneumoniae [37]): 8 µg/mL (≈ 14.3 µM); MIC (Klebsiella pneumoniae [38]): > 128 µg/mL
COc1ccc(OC)c(CN2CCN(c3cc4c(cc3F)c(=O)c(C(=O)O)cn4C3CC3)CC2)c1	64 µg/mL (≈ 133 µM)	> 128 µg/mL	> 128 µg/mL	16 µg/mL (≈ 33.2 µM)	0.5 µg/mL (≈ 1.04 µM)	1 µg/mL (≈ 2.08 µM)	> 128 µg/mL	16 µg/mL (≈ 33.2 µM)	16 µg/mL (≈ 33.2 µM)	> 128 µg/mL	> 128 µg/mL	16 µg/mL (≈ 33.2 µM)	32 µg/mL (≈ 66.5 µM)	0.5 µg/mL (≈ 1.04 µM)	16 µg/mL (≈ 33.2 µM)	16 µg/mL (≈ 33.2 µM)	16 µg/mL (≈ 33.2 µM)	16 µg/mL (≈ 33.2 µM)	64 µg/mL (≈ 133 µM)	16 µg/mL (≈ 33.2 µM)	MIC (Pseudomonas aeruginosa [21]): 32 µg/mL (≈ 66.5 µM); MIC [22]: > 32 µg/mL; MIC (Staphylococcus aureus [23]): 1 µg/mL (≈ 2.08 µM); MIC (Escherichia coli [24]): 16 µg/mL (≈ 33.2 µM); MIC (Enterococcus faecalis [25]): 128 µg/mL (≈ 266 µM); MIC [26]: 16 µg/mL (≈ 33.2 µM); MIC (Klebsiella pneumoniae [27]): > 128 µg/mL; MIC (Escherichia coli [28]): > 128 µg/mL; MIC (Staphylococcus aureus [29]): 32 µg/mL (≈ 66.5 µM); MIC (Escherichia coli [30]): 1 µg/mL (≈ 2.08 µM); MIC [31]: 16 µg/mL (≈ 33.2 µM); MIC (Klebsiella pneumoniae [32]): > 128 µg/mL; MIC (Pseudomonas aeruginosa [33]): 8 µg/mL (≈ 16.6 µM); MIC (Staphylococcus aureus [34]): 16 µg/mL (≈ 33.2 µM); MIC (Streptococcus pneumoniae [35]): 8 µg/mL (≈ 16.6 µM); MIC (Staphylococcus aureus [36]): 0.5 µg/mL (≈ 1.04 µM); MIC (Klebsiella pneumoniae [37]): 16 µg/mL (≈ 33.2 µM); MIC (Klebsiella pneumoniae [38]): > 128 µg/mL
